Inhibition and IC50 data for two compounds are collected here from ChEMBL document CHEMBL5365542, “Difluoromethyl-1,3,4-oxadiazoles Are Selective, Mechanism-Based, and Essentially Irreversible Inhibitors of Histone Deacetylase 6” (J Med Chem, 2023).

Assay [1] concerns the target Histone deacetylase 2 (Homo sapiens) (UniProt Q92769). The assay can be described thus: Inhibition of C-terminal 6His-tagged human recombinant HDAC2 (1 to 488 residues) expressed in Sf9 insect cells using Z-Lys(Ac)-AMC as fluorogenic substrate at 10 uM preincubated for 60 mins followed by substrate addition and measured after 90 mins by microplate reader analysis relative to control. Particulars: time 150.0 min. The gist of the method:
(§1)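 Human recombinant enzyme was preincubated with 3-fold inhibitor dilutions for 60 min at 25 °C in Tris-HCl pH 8.0 buffer with BSA. ZMAL (75 μM solution) was then added, and the mix was incubated 90 min at 37 °C (max 1% DMSO). Trypsin was added for 30 min at 37 °C, and fluorescence was read at ex 355/em 460. Tested at least twice in duplicate.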

Assay [2] has as its target Histone deacetylase 4 (Homo sapiens) (UniProt P56524). The assay can be described thus: Inhibition of N-terminal GST-tagged/C-terminal His-tagged human HDAC4 (627 to 1084 residues) expressed in Sf9 insect cells using Boc-Lys(Tfa)-AMC as fluorogenic substrate at 10 uM preincubated for 60 mins followed by substrate addition and measured after 90 mins by microplate reader analysis relative to control. The conditions noted are these: time 150.0 min. In a few lines: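 Recombinant human HDAC4 was preincubated with inhibitor for 60 min at 25 °C in Tris-HCl pH 8.0/BSA buffer. Boc-Lys(Tfa)-AMC (42.86 μM solution) was then added for 90 min at 37 °C, followed by trypsin for 30 min at 37 °C. Fluorescence was read at ex 355/em 460. Tested at least twice in duplicate.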

Assay [3] has as its target T1, Protein deacetylase HDAC6 (Homo sapiens, UniProt Q9UBN7).
T1 sequence (Q9UBN7 whole entry): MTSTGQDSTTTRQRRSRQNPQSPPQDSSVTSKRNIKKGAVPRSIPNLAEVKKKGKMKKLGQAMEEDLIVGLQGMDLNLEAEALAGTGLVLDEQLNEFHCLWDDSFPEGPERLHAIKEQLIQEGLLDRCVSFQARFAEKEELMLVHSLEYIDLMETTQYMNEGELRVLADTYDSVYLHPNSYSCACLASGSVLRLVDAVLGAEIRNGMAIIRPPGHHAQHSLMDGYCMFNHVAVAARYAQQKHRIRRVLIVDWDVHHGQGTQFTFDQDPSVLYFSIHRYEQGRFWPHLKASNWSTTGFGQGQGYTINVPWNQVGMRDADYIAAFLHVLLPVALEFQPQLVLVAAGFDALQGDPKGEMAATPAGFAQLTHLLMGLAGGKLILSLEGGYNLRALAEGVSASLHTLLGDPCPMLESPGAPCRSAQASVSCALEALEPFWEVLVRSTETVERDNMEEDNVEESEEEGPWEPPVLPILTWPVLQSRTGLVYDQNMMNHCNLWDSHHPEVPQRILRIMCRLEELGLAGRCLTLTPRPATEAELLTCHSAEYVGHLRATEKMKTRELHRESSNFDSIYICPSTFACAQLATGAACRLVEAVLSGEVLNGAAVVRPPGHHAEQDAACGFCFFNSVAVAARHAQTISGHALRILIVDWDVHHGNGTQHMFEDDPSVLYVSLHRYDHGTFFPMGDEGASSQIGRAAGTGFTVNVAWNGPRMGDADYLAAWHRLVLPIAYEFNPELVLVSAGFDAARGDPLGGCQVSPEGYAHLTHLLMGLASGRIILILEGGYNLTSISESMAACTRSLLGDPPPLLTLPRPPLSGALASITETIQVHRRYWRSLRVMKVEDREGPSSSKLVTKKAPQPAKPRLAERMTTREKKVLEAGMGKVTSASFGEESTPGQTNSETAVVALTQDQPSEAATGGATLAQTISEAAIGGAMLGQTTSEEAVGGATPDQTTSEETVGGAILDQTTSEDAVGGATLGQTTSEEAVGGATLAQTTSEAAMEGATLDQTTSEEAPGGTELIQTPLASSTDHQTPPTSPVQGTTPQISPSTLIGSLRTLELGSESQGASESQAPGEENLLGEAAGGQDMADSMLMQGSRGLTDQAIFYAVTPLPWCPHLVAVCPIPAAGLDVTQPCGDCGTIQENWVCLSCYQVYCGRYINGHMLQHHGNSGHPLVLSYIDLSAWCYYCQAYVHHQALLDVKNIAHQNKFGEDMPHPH
The assay is described as follows: Inhibition of N-terminal GST tagged human recombinant HDAC6 (1 to 1215 residues) expressed in Sf9 insect cells using Z-Lys(Ac)-AMC as fluorogenic substrate preincubated for 2 hrs followed by substrate addition and measured after 90 mins by microplate reader analysis.

The target of assay [4] is Histone deacetylase 3/Nuclear receptor corepressor 2 (HDAC3/NCoR2) (Homo sapiens) (UniProt O15379+Q9Y618). The assay is described as follows: Inhibition of C-terminal His-tagged human HDAC3 (1 to 428 residues)/N-terminal GST tagged human NcoR2 (395 to 489 residues) expressed in Sf9 insect cells using Z-Lys(Ac)-AMC as fluorogenic substrate at 10 uM preincubated for 60 mins followed by substrate addition and measured after 90 mins by microplate reader analysis relative to control. The conditions noted are these: time 150.0 min. In a few lines:
as §1

For orientation: inhibition means the drop in the measured response relative to a control, in per cent. A word on the IC50: it is the concentration that inhibits the measured activity by half.

Chain of Histone deacetylase 4 (Homo sapiens) (P56524 whole entry, the tested form may be a part): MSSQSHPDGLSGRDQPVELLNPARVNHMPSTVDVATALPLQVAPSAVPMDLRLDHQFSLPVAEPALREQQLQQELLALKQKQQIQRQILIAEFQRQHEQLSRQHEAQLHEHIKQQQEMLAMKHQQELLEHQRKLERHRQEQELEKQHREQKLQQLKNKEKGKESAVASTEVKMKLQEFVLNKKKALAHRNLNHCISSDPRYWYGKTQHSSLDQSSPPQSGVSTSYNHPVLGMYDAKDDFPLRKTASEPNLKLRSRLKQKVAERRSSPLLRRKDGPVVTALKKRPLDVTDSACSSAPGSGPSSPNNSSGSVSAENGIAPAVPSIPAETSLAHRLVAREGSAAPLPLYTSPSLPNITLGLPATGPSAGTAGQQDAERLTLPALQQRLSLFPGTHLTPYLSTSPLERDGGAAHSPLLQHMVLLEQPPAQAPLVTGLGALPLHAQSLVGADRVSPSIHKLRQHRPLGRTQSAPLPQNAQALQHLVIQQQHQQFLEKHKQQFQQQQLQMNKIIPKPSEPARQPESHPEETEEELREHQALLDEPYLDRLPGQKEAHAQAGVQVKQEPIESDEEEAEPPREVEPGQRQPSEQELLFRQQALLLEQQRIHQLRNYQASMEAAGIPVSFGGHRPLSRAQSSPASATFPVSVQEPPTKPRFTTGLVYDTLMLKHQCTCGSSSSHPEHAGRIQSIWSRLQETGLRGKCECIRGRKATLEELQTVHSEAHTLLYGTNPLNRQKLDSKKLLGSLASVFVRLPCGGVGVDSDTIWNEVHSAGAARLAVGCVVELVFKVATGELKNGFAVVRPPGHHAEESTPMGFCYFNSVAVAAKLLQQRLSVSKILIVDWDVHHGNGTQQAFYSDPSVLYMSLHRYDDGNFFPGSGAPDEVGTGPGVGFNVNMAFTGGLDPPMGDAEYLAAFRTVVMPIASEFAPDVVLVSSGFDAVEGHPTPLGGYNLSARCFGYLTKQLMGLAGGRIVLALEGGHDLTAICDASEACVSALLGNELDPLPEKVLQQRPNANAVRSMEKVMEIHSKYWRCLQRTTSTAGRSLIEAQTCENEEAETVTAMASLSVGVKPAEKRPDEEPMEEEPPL
Chain of Histone deacetylase 2 (Homo sapiens) (Q92769 whole entry, the tested form may be a part): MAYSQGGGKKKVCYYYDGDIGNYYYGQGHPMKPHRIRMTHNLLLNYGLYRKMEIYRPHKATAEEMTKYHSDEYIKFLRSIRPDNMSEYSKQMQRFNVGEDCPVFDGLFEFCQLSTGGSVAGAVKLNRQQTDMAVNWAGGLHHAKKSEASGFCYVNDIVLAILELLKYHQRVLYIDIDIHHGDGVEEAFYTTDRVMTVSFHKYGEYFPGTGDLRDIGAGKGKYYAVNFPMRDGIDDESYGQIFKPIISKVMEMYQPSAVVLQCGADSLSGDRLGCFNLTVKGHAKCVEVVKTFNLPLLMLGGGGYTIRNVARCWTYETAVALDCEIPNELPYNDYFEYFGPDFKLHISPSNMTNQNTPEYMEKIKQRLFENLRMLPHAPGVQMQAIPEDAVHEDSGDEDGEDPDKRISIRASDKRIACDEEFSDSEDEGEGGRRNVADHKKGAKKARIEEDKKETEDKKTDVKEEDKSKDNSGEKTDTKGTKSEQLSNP

`FC(F)c1nnc(-c2cnc(NCc3ccccc3)nc2)o1`: the inhibition in assay [1], in assay [2] and in assay [4] was less than 15% each time. Besides, the IC50 in assay [3] was 129 nM.
Regarding `FC(F)(F)c1nnc(-c2cnc(NCc3ccccc3)nc2)o1`, the inhibition in assay [1], in assay [2] and in assay [4] was less than 15% in each case. The IC50 in assay [3] was 601 nM.
